As a reminder, the IC50 is the point on the concentration scale where inhibition reaches its midpoint. A low value points to greater potency in that assay.

Structures are written as SMILES. Activity calls are given as the source filed them. The calls are words filed in the database; no cut-off is given here. Some results are limits rather than exact numbers.

Consider 34 compounds from ChEMBL document CHEMBL1157767, “Phenylcinnamides as novel antimitotic agents” (J Med Chem, 2010).

Assay [1] deals with U-937. In words: Cytotoxicity against human U937 cells after 72 hrs MTS assay. Type of assay: functional, cell-based. Conditions: U-937, 72 h. The procedure, abridged: (§1)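 Cells in RPMI-1640/10% FBS seeded at 1 × 10⁵ (U-937, HL-60) or 1.5 × 10⁵ (HL-60/VCR) cells/mL with compound from DMSO series, 10 concentrations 100 μM to 5 nM, five replicates; 72 h at 37 °C. MTS/PMS added until vehicle OD ≈1.5, A490. Internal positive and DMSO controls; IC50 by four-parameter logistic fit; SD from ≥3 experiments, or mean of two.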
(Tetrazolium assays rely on reduction of a dye to a coloured formazan, in cell work by metabolically active cells.)

Assay [2] deals with HeLa. In words: Cytotoxicity against human HeLa cells after 72 hrs SRB assay. Type of assay: functional, cell-based. The procedure, abridged: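 HeLa cells (5 × 10⁴ cells/mL suspension) seeded with compound from DMSO dilution series, 10 concentrations 100 μM to 5 nM, five replicates each; 72 h at 37 °C, 5% CO₂. TCA fixation, sulforhodamine B staining, bound dye released in 10 mM Tris pH 10.5, A510. Plate positive and DMSO controls calibrate % death; IC50 from four-parameter logistic fit; SD from ≥3 experiments, or mean of two.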

In assay [3] the test system is HeLa. The experiment in a line: Induction of mitotic arrest in human HeLa cells assessed as disruption of microtubule assembly at 25 uM after 6 hrs fluorescence confocal microscopy. The format is functional, cell-based. The essentials: (§2)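 HeLa on nitric acid-washed coverslips, treated at 70% confluency for 6 h with compound (25 μM) or DMSO (0.2% final). Glutaraldehyde fixation in BRB-80, Triton X-100 permeabilization, NaBH₄ reduction, goat-serum block, FITC anti-α-tubulin plus Alexa-Fluor 488 secondary, propidium iodide with RNase A; laser scanning confocal imaging, 63× oil objective.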

Assay [4] relates to HL-60. The experiment in a line: Cytotoxicity against human HL60 cells after 72 hrs MTS assay. Type of assay: functional, cell-based. Particulars: HL-60, 72 h. The procedure, abridged:
as §1

Assay [5] concerns HL-60. In words: Selectivity ratio of IC50 for vincristine-resistant human HL60 cells to IC50 for human HL60 cells. The format is functional. The essentials: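 Ratio of MTS-assay IC50 (72 h) in P-gp-overexpressing, vincristine/colchicine-resistant HL-60/VCR over IC50 in parental HL-60.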
The test system of assay [6] is HL-60. The experiment in a line: Cytotoxicity against vincristine-resistant human HL60 cells after 72 hrs MTS assay. The format is functional, cell-based. Particulars: HL-60, 72 h. The essentials:
as §1

The subject of assay [7] is HeLa. In words: Cell cycle arrest in human HeLa cells by accumulation of cells at M phase at 100 nM after 9 hrs by propidium iodide staining based flow cytometry. Type of assay: functional. The procedure, abridged:
(§3)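 HeLa synchronized in G1/S by double thymidine block, released by washing and plated in fresh medium with test agent (25 μM or 100 nM) or DMSO vehicle for 9 h at 37 °C. Cells fixed in 3% formaldehyde-PBS, permeabilized in cold MeOH, stained with mouse anti-phospho(Ser10) histone H3 then Alexa-Fluor 488 secondary, RNase A-treated, propidium iodide DNA stain. Dual-laser flow cytometry; PI marks G2/M, phospho-H3 marks M-phase.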
(A flow cytometer gives signals particle by particle.)

Assay [8] concerns HeLa. The experiment in a line: Cell cycle arrest in human HeLa cells by accumulation of cells at G2 phase at 100 nM after 9 hrs by propidium iodide staining based flow cytometry. The format is functional. The procedure, abridged: as §3
Assay [9] can be described thus: Inhibition of tubulin polymerization at 100 uM by turbidimetry.
The species named for a further assay is Bos taurus. The experiment in a line: Inhibition of bovine brain tubulin polymerization at 10 uM by turbidimetry.
In assay [10] the test system is HeLa. In words: Induction of mitotic arrest in human HeLa cells assessed as chromosomal condensation at 25 uM after 6 hrs fluorescence confocal microscopy. The format is functional, cell-based. The essentials: as §2
Assay [11] deals with HeLa. In words: Cell cycle arrest in human HeLa cells by accumulation of cells at G2/M phase at 25 uM after 9 hrs by propidium iodide staining based flow cytometry. Type of assay: functional. Particulars: in the assay text read “M phase” for “G2/M phase”. The essentials: as §3
Assay [12] relates to HeLa. The experiment in a line: Cell cycle arrest in human HeLa cells by accumulation of cells at G2/M phase at 25 uM after 9 hrs by M-phase fluorescence staining based flow cytometry. The format is functional. The essentials:
as §3

Assay [13] deals with HeLa. The experiment in a line: Induction of mitotic arrest in human HeLa cells assessed as mitotic index by indirect immunofluorescence staining (Rvb=2.2%). The format is functional.
Assay [14] relates to U-937. In words: Cell cycle arrest in human U937 cells by accumulation of cells at G2/M phase at 25 uM after 9 hrs by propidium iodide staining based flow cytometry. Type of assay: functional.
Assay [15] concerns HeLa. In words: Induction of mitotic arrest in human HeLa cells assessed as increase in number of cells with mitotic DNA by indirect immunofluorescence staining. The format is functional, cell-based.

`COc1cccc(NC(=O)/C=C/c2cc(OC)c(OC)c(OC)c2)c1` had an IC50 in the assay with U-937 [1] greater than 50 µM.

With `COc1cccc(/C=C/C(=O)Nc2ccc3c(c2)OCCO3)c1`, the figures for the IC50 with HeLa [2] and in the assay on U-937 [1] were 20.1 µM and 15.9 µM, respectively.

Turning to `COc1ccccc1/C=C/C(=O)Nc1cc(OC)c(OC)c(OC)c1`, the IC50 in the assay with HeLa [2] stood at 6.1 µM; in the assay with U-937 [1], 5.1 µM.

Take `COc1cccc(CCC(=O)Nc2ccccc2OC)c1`: the IC50 in the assay on HeLa [2] and in the assay on U-937 [1] was greater than 50 µM each time.

`COc1cccc(/C=C/C(=O)Nc2cc(OC)cc(OC)c2)c1` displayed an IC50 in the assay with U-937 [1] greater than 50 µM.

Regarding `COc1cc(NC(=O)/C=C/c2cc(OC)c(OC)c(OC)c2)cc(OC)c1`, the IC50 amounted to 38.9 µM in the assay on HeLa [2] and 9.7 µM in the assay with U-937 [1].

As for `COc1cc(NC(=O)/C=C/c2cccc(OCc3ccccc3)c2)cc(OC)c1OC`, the IC50 came to 2.1 µM in the assay with HeLa [2], 1.8 µM in the assay with U-937 [1], 5.6 µM with HL-60 [4] and 5.5 µM with HL-60 [6]. Besides, the outcome in the assay on HeLa [3] was Active. Moreover, in the assay with HL-60 [5], the “Ratio IC50” value was found to be 0.98.

Turning to `COc1cc(NC(C)=O)cc(OC)c1OC`, the IC50 with HeLa [2] and with U-937 [1] was greater than 50 µM each time.

Regarding `COc1cccc(/C=C/C(=O)Nc2cc(C)cc(C)c2)c1`, the IC50 with U-937 [1] was greater than 50 µM.

`COc1ccc(NC(=O)/C=C/c2cccc(OC)c2)cc1` returned an IC50 with U-937 [1] of 18.1 µM. In other words, the double-digit micromolar range.

`COc1ccccc1NC(=O)/C=C/c1cccc(OC(F)(F)F)c1`: the IC50 with HeLa [2] was 9.8 µM; in the assay with U-937 [1], 40.4 µM.

Turning to `COc1cc(NC(=O)/C=C/c2ccc(O)cc2)cc(OC)c1OC`, the IC50 in the assay on HeLa [2] was greater than 50 µM; in the assay with U-937 [1], 32 µM.

With `COc1cccc(CCC(=O)Nc2cc(OC)c(OC)c(OC)c2)c1`, the IC50 with HeLa [2] is greater than 50 µM.

As to `COc1cc2c(c(OC)c1OC)-c1ccc(OC)c(=O)cc1[C@@H](NC(C)=O)CC2` [COLCHICINE], the Activity came to 59% in the assay with HeLa [7] and 37% with HeLa [8]. The IC50 in the assay on HL-60 [4] is 0.053 µM; in the assay on HL-60 [6] it was greater than 100 µM. For the same compound, the “Ratio IC50” value in the assay on HL-60 [5] is greater than 1000.

With `COc1ccccc1/C=C/C(=O)Nc1ccccc1OC`, the IC50 in the assay with HeLa [2] is 36.1 µM; in the assay on U-937 [1], greater than 50 µM.

On to `COc1cccc(/C=C/C(=O)Nc2cccc(OC)c2)c1`, for which the IC50 in the assay on HeLa [2] and in the assay on U-937 [1] was greater than 50 µM in each case.

For the compound `COc1cc(/C=C/C(=O)Nc2ccccc2)cc(OC)c1OC`, the IC50 in the assay with HeLa [2] and in the assay with U-937 [1] was greater than 50 µM each time.

Take `COc1cccc(/C=C/C(=O)Nc2ccccc2)c1`: the IC50 with HeLa [2] and in the assay on U-937 [1] was greater than 50 µM throughout.

Regarding `COc1cc(NC(=O)/C=C/c2ccc(O)cc2)cc(OC)c1`, the IC50 in the assay on HeLa [2] and with U-937 [1] was greater than 50 µM throughout.

With `COC(=O)/C=C/c1cccc(OC)c1`, the IC50 with HeLa [2] and in the assay on U-937 [1] was greater than 50 µM in each case.

In the case of `COc1cccc(/C=C/C(=O)NCc2cc(OC)c(OC)c(OC)c2)c1`, the IC50 with HeLa [2] and in the assay on U-937 [1] was greater than 50 µM throughout.

`COc1cc(/C=C/C(=O)Nc2cc(OC)c(OC)c(OC)c2)cc(OC)c1OC`: the IC50 with HeLa [2] was greater than 50 µM; with U-937 [1], 15.3 µM.

On to `COc1ccc(NC(=O)/C=C/c2cc(OC)c(OC)c(OC)c2)cc1`, for which the IC50 in the assay on HeLa [2] was greater than 50 µM; in the assay with U-937 [1], 22.4 µM.

`COc1cc(NC(=O)/C=C/c2cccc(O)c2)cc(OC)c1OC`: the results for the IC50 in the assay with HeLa [2] and in the assay on U-937 [1] were 18.7 µM and 56.7 µM, respectively.

Regarding `C=CCOc1cccc(/C=C/C(=O)Nc2cc(OC)c(OC)c(OC)c2)c1`, the results for the IC50 with HeLa [2] and with U-937 [1] were 5.4 µM and 13.3 µM, respectively.

On to `CC(=O)O[C@H]1C(=O)[C@@]2(C)[C@H]([C@H](OC(=O)c3ccccc3)[C@]3(O)C[C@H](OC(=O)[C@H](O)[C@@H](NC(=O)c4ccccc4)c4ccccc4)C(C)=C1C3(C)C)[C@]1(OC(C)=O)CO[C@@H]1C[C@@H]2O`, for which the inhibition entry in [9] was “Active”. Besides, the inhibition result in the assay filed under Bos taurus is “inactive”.

Regarding `COc1cccc(/C=C/C(=O)Nc2c(C)cccc2C)c1`, the IC50 in the assay on HeLa [2] and with U-937 [1] was greater than 50 µM each time.

For the compound `COc1cc(NC(=O)/C=C/c2cccc(OC(F)(F)F)c2)cc(OC)c1OC`, the IC50 in the assay with HeLa [2] is 4.4 µM; in the assay on U-937 [1], 13.2 µM; with HL-60 [4] it was 13.2 µM; in the assay on HL-60 [6], 13.1 µM. Moreover, in the assay on HL-60 [5], the “Ratio IC50” value was determined as 0.99.

Take `COc1cc2c(cc1O)CC[C@@H]1[C@@H]2CC[C@]2(C)[C@@H](O)CC[C@@H]12` [2-METHOXYESTRADIOL]: the results for the IC50 in the assay on HL-60 [4] and with HL-60 [6] were 3.4 µM and 0.9 µM, respectively. Besides, the “Ratio IC50” value in the assay with HL-60 [5] amounted to 0.26.

On to `COc1cccc(/C=C/C(=O)Nc2cc(OC)c(OC)c(OC)c2)c1`, for which the inhibition result in [9] was “Active”. Further, the IC50 amounted to 11.3 µM in the assay on HeLa [2], 3 µM with U-937 [1], 3.1 µM with HL-60 [4] and 11.6 µM with HL-60 [6]. Moreover, the outcome in the assay on HeLa [10], in the assay on HeLa [12], in the assay on HeLa [3], in the assay with U-937 [14] and with HeLa [15] was Active. Further, the Activity is on record as 49% in the assay on HeLa [11] and 18.2% in the assay with HeLa [13]. The “Ratio IC50” value in the assay with HL-60 [5] was found to be 3.74.

Consider `COc1cc(NC(=O)/C=C/c2ccccc2)cc(OC)c1OC`, for which the IC50 in the assay with HeLa [2] was greater than 50 µM; with U-937 [1] it was 45 µM.

For `C#CCOc1cccc(/C=C/C(=O)Nc2cc(OC)c(OC)c(OC)c2)c1`, the concentration for half-maximal inhibition (IC50) amounted to 2 µM in the assay with HeLa [2] and 6 µM with U-937 [1].

`COc1ccccc1NC(=O)/C=C/c1cc(OC)c(OC)c(OC)c1`: the IC50 in the assay with HeLa [2] and in the assay with U-937 [1] was greater than 50 µM in each case.

In the assay on U-937 [1], `COc1cccc(/C=C/C(=O)Nc2ccccc2OC)c1` came in with an IC50 greater than 50 µM.
